# ChEMBL document CHEMBL1140914, “Synthesis and in vitro and in vivo evaluation of 18F-labeled positron emission tomography (PET) ligands for imaging the vesicular acetylcholine transporter” (J Med Chem, 2009)
# Legend:
# Heart [1] = test: Drug uptake in Sprague-Dawley rat heart at 25 to 35 uCi, iv after 1 hr postinjection by […]; assay type: ADME, organism-based; conditions: in vivo
# Procedure, shortened: (§1)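 Mature male Sprague-Dawley rats (250–400 g) under 2–3% isoflurane got 25–35 μCi tracer in 100–150 μL saline via tail vein. Groups of at least 4 were euthanized at 5 min, 30 min, 1 h or 2 h. Brain was dissected into regions, and tissues were weighed and gamma counted against an injectate standard. Values are %ID/g, mean ± SD.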
# [2] = Drug uptake in Sprague-Dawley rat fat at 25 to 35 uCi, iv after 30 mins postinjection by […]; assay type: ADME, organism-based, Adipose tissue; conditions: in vivo, 0.5 h; procedure, shortened: as §1
# Cortex = test: Drug uptake in Sprague-Dawley rat brain cortex at 25 to 35 uCi, iv after 5 mins postinjection by […]; assay type: ADME, organism-based; conditions: in vivo; procedure, shortened: as §1
# Brain [3] = test: Drug uptake in Sprague-Dawley rat brain at 25 to 35 uCi, iv after 30 mins postinjection by […]; assay type: ADME, organism-based; conditions: in vivo, 0.5 h; procedure, shortened: as §1
# Heart [4] = test: Drug uptake in Sprague-Dawley rat heart at 25 to 35 uCi, iv after 2 hrs postinjection by […]; assay type: ADME, organism-based; conditions: in vivo; procedure, shortened: as §1
# Brain [5] = test: Drug uptake in Sprague-Dawley rat brain at 25 to 35 uCi, iv after 5 mins postinjection by […]; assay type: ADME, organism-based; conditions: in vivo; procedure, shortened: as §1
# Bone [6] = test: Drug uptake in Sprague-Dawley rat bone at 25 to 35 uCi, iv after 5 mins postinjection by […]; assay type: ADME, organism-based, Bone element; conditions: in vivo; procedure, shortened: as §1
# Muscle tissue [7] = test: Drug uptake in Sprague-Dawley rat muscle at 25 to 35 uCi, iv after 5 mins postinjection by […]; assay type: ADME, organism-based; conditions: in vivo; procedure, shortened: as §1
# Brain [8] = test: Drug uptake in Sprague-Dawley rat brain at 25 to 35 uCi, iv after 2 hrs postinjection by […]; assay type: ADME, organism-based; conditions: in vivo; procedure, shortened: as §1
# [9] = Drug uptake in Sprague-Dawley rat fat at 25 to 35 uCi, iv after 1 hr postinjection by […]; assay type: ADME, organism-based, Adipose tissue; conditions: in vivo; procedure, shortened: as §1
# Blood [10] = test: Drug uptake in Sprague-Dawley rat blood at 25 to 35 uCi, iv after 1 hr postinjection by […]; assay type: ADME, organism-based; conditions: in vivo; procedure, shortened: as §1
# Heart [11] = test: Drug uptake in Sprague-Dawley rat heart at 25 to 35 uCi, iv after 30 mins postinjection by […]; assay type: ADME, organism-based; conditions: in vivo, 0.5 h; procedure, shortened: as §1
# Brain [12] = test: Drug uptake in Sprague-Dawley rat brain at 25 to 35 uCi, iv after 1 hr postinjection by […]; assay type: ADME, organism-based; conditions: in vivo; procedure, shortened: as §1
# Lung [13] = test: Drug uptake in Sprague-Dawley rat lung at 25 to 35 uCi, iv after 1 hr postinjection by […]; assay type: ADME, organism-based; conditions: in vivo; procedure, shortened: as §1
# Kidney [14] = test: Drug uptake in Sprague-Dawley rat kidney at 25 to 35 uCi, iv after 30 mins postinjection by […]; assay type: ADME, organism-based; conditions: in vivo, 0.5 h; procedure, shortened: as §1
# Kidney [15] = test: Drug uptake in Sprague-Dawley rat kidney at 25 to 35 uCi, iv after 5 mins postinjection by […]; assay type: ADME, organism-based; conditions: in vivo; procedure, shortened: as §1
# Muscle tissue [16] = test: Drug uptake in Sprague-Dawley rat muscle at 25 to 35 uCi, iv after 1 hr postinjection by […]; assay type: ADME, organism-based; conditions: in vivo; procedure, shortened: as §1
# Muscle tissue [17] = test: Drug uptake in Sprague-Dawley rat muscle at 25 to 35 uCi, iv after 30 mins postinjection by […]; assay type: ADME, organism-based; conditions: in vivo, 0.5 h; procedure, shortened: as §1
# Lung [18] = test: Drug uptake in Sprague-Dawley rat lung at 25 to 35 uCi, iv after 30 mins postinjection by […]; assay type: ADME, organism-based; conditions: in vivo, 0.5 h; procedure, shortened: as §1
# Liver [19] = test: Drug uptake in Sprague-Dawley rat liver at 25 to 35 uCi, iv after 30 mins postinjection by […]; assay type: ADME, organism-based; conditions: in vivo, 0.5 h; procedure, shortened: as §1
# Hippocampus = test: Drug uptake in Sprague-Dawley rat brain hippocampus at 25 to 35 uCi, iv after 5 mins postinjection by […]; assay type: ADME, organism-based; conditions: in vivo; procedure, shortened: as §1
# Bone [20] = test: Drug uptake in Sprague-Dawley rat bone at 25 to 35 uCi, iv after 30 mins postinjection by […]; assay type: ADME, organism-based, Bone element; conditions: in vivo, 0.5 h; procedure, shortened: as §1
# Kidney [21] = test: Drug uptake in Sprague-Dawley rat kidney at 25 to 35 uCi, iv after 1 hr postinjection by […]; assay type: ADME, organism-based; conditions: in vivo; procedure, shortened: as §1
# Lung [22] = test: Drug uptake in Sprague-Dawley rat lung at 25 to 35 uCi, iv after 2 hrs postinjection by […]; assay type: ADME, organism-based; conditions: in vivo; procedure, shortened: as §1
# Cerebellum = test: Drug uptake in Sprague-Dawley rat brain cerebellum at 25 to 35 uCi, iv after 5 mins postinjection by […]; assay type: ADME, organism-based; conditions: in vivo; procedure, shortened: as §1
# Bone [23] = test: Drug uptake in Sprague-Dawley rat bone at 25 to 35 uCi, iv after 1 hr postinjection by […]; assay type: ADME, organism-based, Bone element; conditions: in vivo; procedure, shortened: as §1
# [24] = Drug uptake in Sprague-Dawley rat fat at 25 to 35 uCi, iv after 5 mins postinjection by […]; assay type: ADME, organism-based, Adipose tissue; conditions: in vivo; procedure, shortened: as §1
# [25] = Drug uptake in Sprague-Dawley rat fat at 25 to 35 uCi, iv after 2 hrs postinjection by […]; assay type: ADME, organism-based, Adipose tissue; conditions: in vivo; procedure, shortened: as §1
# Liver [26] = test: Drug uptake in Sprague-Dawley rat liver at 25 to 35 uCi, iv after 5 mins postinjection by […]; assay type: ADME, organism-based; conditions: in vivo; procedure, shortened: as §1
# Heart [27] = test: Drug uptake in Sprague-Dawley rat heart at 25 to 35 uCi, iv after 5 mins postinjection by […]; assay type: ADME, organism-based; conditions: in vivo; procedure, shortened: as §1
# Blood [28] = test: Drug uptake in Sprague-Dawley rat blood at 25 to 35 uCi, iv after 30 mins postinjection by […]; assay type: ADME, organism-based; conditions: in vivo, 0.5 h; procedure, shortened: as §1
# Striatum = test: Drug uptake in Sprague-Dawley rat brain striatum at 25 to 35 uCi, iv after 5 mins postinjection by […]; assay type: ADME, organism-based; conditions: in vivo; procedure, shortened: as §1
# Liver [29] = test: Drug uptake in Sprague-Dawley rat liver at 25 to 35 uCi, iv after 2 hrs postinjection by […]; assay type: ADME, organism-based; conditions: in vivo; procedure, shortened: as §1
# Lung [30] = test: Drug uptake in Sprague-Dawley rat lung at 25 to 35 uCi, iv after 5 mins postinjection by […]; assay type: ADME, organism-based; conditions: in vivo; procedure, shortened: as §1
# Bone [31] = test: Drug uptake in Sprague-Dawley rat bone at 25 to 35 uCi, iv after 2 hrs postinjection by […]; assay type: ADME, organism-based, Bone element; conditions: in vivo; procedure, shortened: as §1
# Muscle tissue [32] = test: Drug uptake in Sprague-Dawley rat muscle at 25 to 35 uCi, iv after 2 hrs postinjection by […]; assay type: ADME, organism-based; conditions: in vivo; procedure, shortened: as §1
# Blood [33] = test: Drug uptake in Sprague-Dawley rat blood at 25 to 35 uCi, iv after 2 hrs postinjection by […]; assay type: ADME, organism-based; conditions: in vivo; procedure, shortened: as §1
# Blood [34] = test: Drug uptake in Sprague-Dawley rat blood at 25 to 35 uCi, iv after 5 mins postinjection by […]; assay type: ADME, organism-based; conditions: in vivo; procedure, shortened: as §1
# Liver [35] = test: Drug uptake in Sprague-Dawley rat liver at 25 to 35 uCi, iv after 1 hr postinjection by […]; assay type: ADME, organism-based; conditions: in vivo; procedure, shortened: as §1
# Kidney [36] = test: Drug uptake in Sprague-Dawley rat kidney at 25 to 35 uCi, iv after 2 hrs postinjection by […]; assay type: ADME, organism-based; conditions: in vivo; procedure, shortened: as §1
structure (smiles),measurement,setting,value
O=C(c1ccc([18F])cc1)C1CCN([C@@H]2Cc3ccccc3C[C@H]2O)CC1 (stereo in doubt; (-)),Drug uptake,Heart [1],0.066 % ID/g
same,Drug uptake,[2],0.207 % ID/g
same,Drug uptake,Cortex,0.911 % ID/g
same,Drug uptake,Brain [3],0.226 % ID/g
same,Drug uptake,Heart [4],0.047 % ID/g
same,Drug uptake,Brain [5],0.823 % ID/g
same,Drug uptake,Bone [6],0.334 % ID/g
same,Drug uptake,Muscle tissue [7],0.091 % ID/g
same,Drug uptake,Brain [8],0.095 % ID/g
same,Drug uptake,[9],0.241 % ID/g
same,Drug uptake,Blood [10],0.029 % ID/g
same,Drug uptake,Heart [11],0.109 % ID/g
same,Drug uptake,Brain [12],0.124 % ID/g
same,Drug uptake,Lung [13],0.327 % ID/g
same,Drug uptake,Kidney [14],1.896 % ID/g
same,Drug uptake,Kidney [15],2.018 % ID/g
same,Drug uptake,Muscle tissue [16],0.056 % ID/g
same,Drug uptake,Muscle tissue [17],0.08 % ID/g
same,Drug uptake,Lung [18],0.481 % ID/g
same,Drug uptake,Liver [19],1.769 % ID/g
same,Drug uptake,Hippocampus,0.837 % ID/g
same,Drug uptake,Bone [20],0.157 % ID/g
same,Drug uptake,Kidney [21],1.298 % ID/g
same,Drug uptake,Lung [22],0.199 % ID/g
same,Drug uptake,Cerebellum,0.743 % ID/g
same,Drug uptake,Bone [23],0.148 % ID/g
same,Drug uptake,[24],0.132 % ID/g
same,Drug uptake,[25],0.249 % ID/g
same,Drug uptake,Liver [26],1.506 % ID/g
same,Drug uptake,Heart [27],0.321 % ID/g
same,Drug uptake,Blood [28],0.037 % ID/g
same,Drug uptake,Striatum,0.911 % ID/g
same,Drug uptake,Liver [29],1.791 % ID/g
same,Drug uptake,Lung [30],1.577 % ID/g
same,Drug uptake,Bone [31],0.138 % ID/g
same,Drug uptake,Muscle tissue [32],0.035 % ID/g
same,Drug uptake,Blood [33],0.02 % ID/g
same,Drug uptake,Blood [34],0.073 % ID/g
same,Drug uptake,Liver [35],2.214 % ID/g
same,Drug uptake,Kidney [36],1.339 % ID/g
